Data set [1] can be described thus: Multicomponent pharmacokinetics in rat plasma after single i.v. EBI. The class given is in vivo, Sprague-Dawley rats. The settings on record: Sprague-Dawley, iv, n = 6.
Data set [2] relates to isoprenaline-induced myocardial infarction (MI) in mice. It counts as in vivo, Kunming mice. The settings on record: 30 mg kg^-1 i.v. for 7 days, seventh day. An outline of the steps:
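Kunming mice (about 8 weeks, 20–30 g) were randomised into groups of n = 8 and given test compound i.v. for 7 days in 0.5% NaHCO₃:propylene glycol:saline (17:2:81). Isoprenaline chloride 5 mg kg⁻¹ i.p. was given days 4–5 to all groups except control. Lead II ECG ST elevation was recorded under pentobarbital. Day-7 orbital serum was taken for CK, and left-ventricle H&E sections were read at 200×. Single-tailed t test.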

The mark [3] stands for this setting: 0.72 mL kg^-1, AUC0–t, Low dosage: 0.72 mL kg^-1 of 10 times concentrated EBI.
The mark [4] stands for this setting: 0.72 mL kg^-1, Cl, Low dosage: 0.72 mL kg^-1 of 10 times concentrated EBI.
[5] abbreviates: 0.72 mL kg^-1, MRT0–t, Low dosage: 0.72 mL kg^-1 of 10 times concentrated EBI.
[6] abbreviates: 0.72 mL kg^-1, Vd, Low dosage: 0.72 mL kg^-1 of 10 times concentrated EBI.
Setting [7] is: 0.72 mL kg^-1, t 1/2, Low dosage: 0.72 mL kg^-1 of 10 times concentrated EBI.
[8] abbreviates: 3.6 mL kg^-1, AUC0–t, High dosage: 3.6 mL kg^-1 of 10 times concentrated EBI.
[9] abbreviates: 3.6 mL kg^-1, Cl, High dosage: 3.6 mL kg^-1 of 10 times concentrated EBI.
[10] abbreviates: 3.6 mL kg^-1, MRT0–t, High dosage: 3.6 mL kg^-1 of 10 times concentrated EBI.
[11] abbreviates: 3.6 mL kg^-1, Vd, High dosage: 3.6 mL kg^-1 of 10 times concentrated EBI.
Setting [12] is: 3.6 mL kg^-1, t 1/2, High dosage: 3.6 mL kg^-1 of 10 times concentrated EBI.

A word on the AUC(0-t): it is the area under the concentration-time curve up to a stated or last time point. Higher therefore signals high exposure. For orientation: clearance means the volume of plasma or blood freed of the substance per unit of time. Lower therefore signals a low capacity for elimination. What is called MRT last is the average time that molecules of a dose stay in the body. One may read the Vd as a proportionality between amount in the body and measured concentration, not a real space. High values mean wide distribution into tissue, low ones little distribution into tissue. The half-life is the time needed for the level to fall by half in the phase considered. A high value points to slow decline. As to `O=C(O)/C=C/c1ccc(O)c(O)c1` [Caffeic acid, caffeic acid], the AUC(0-t) in data set [1] (setting [3]) was 75.2 ± 43.8 ng·h/mL; in data set [1] (setting [8]) it was 393 ± 145 ng·h/mL. In addition, the results for the clearance in data set [1] (setting [4]) and in data set [1] (setting [9]) were 8 mL/min and 6.83 mL/min, respectively. For the same compound, the MRT last in data set [1] (setting [5]) worked out at 8.4 ± 2.4 min; in data set [1] (setting [10]), 12 ± 4.2 min. Moreover, the results for the distribution volume (Vd) in data set [1] (setting [6]) and in data set [1] (setting [11]) were 0.16 ± 0.07 L and 0.13 ± 0.06 L, respectively. Also, the half-life in data set [1] (setting [7]) was 13.8 ± 1.8 min; in data set [1] (setting [12]), 13.2 ± 4.2 min.

Turning to `O=C(O)[C@H]1O[C@@H](Oc2cc3oc(-c4ccc(O)cc4)cc(=O)c3c(O)c2O)[C@H](O)[C@@H](O)[C@@H]1O` [Scutellarin, scutellarin], the AUC(0-t) in data set [1] (setting [3]) was 1510 ± 574 ng·h/mL; in data set [1] (setting [8]), 6860 ± 989 ng·h/mL. Further, the clearance in data set [1] (setting [4]) was 8.5 mL/min; in data set [1] (setting [9]), 7.5 mL/min. For the same compound, the results for the MRT last in data set [1] (setting [5]) and in data set [1] (setting [10]) were 23.4 ± 5.4 min and 27 ± 6 min, respectively. Besides, the results for the Vd in data set [1] (setting [6]) and in data set [1] (setting [11]) were 0.9 ± 0.54 L and 1.63 ± 0.65 L, respectively. For the same compound, the values for the half-life in data set [1] (setting [7]) and in data set [1] (setting [12]) were 74.4 ± 38.4 min and 151 ± 57 min, respectively. Besides, in data set [2] (P < 0.05 vs. model group), the “ST segment elevation (ECG)” value is reported as “seldom occurred”. For the same compound, in data set [2] (P < 0.05 vs. model group), the “serum creatine kinase (CK) activity” value is on record as “significantly decreased”. Moreover, the “heart histopathology (H&E staining)” value in data set [2] (left ventricle sections) is “mild edema, inflammatory infiltration and loss of striations in heart tissue”.

Source of the values: article PMC9070076 (RSC Advances, 2019).
